Source: ChEMBL document CHEMBL1139225, “Metabolism-based identification of a potent thrombin receptor antagonist” (J Med Chem, 2007)
In brackets after ≈: the same amount, converted by molar mass. Blank lines part the entries; values can stand above or below the compound they belong to. Activity calls are given as the source filed them. No cut-off for these calls is given here.

Tests used:
[1] = target: T1, Proteinase-activated receptor 1 (Homo sapiens, UniProt P25116); experiment: Displacement of [3H]haTRAP from PAR1 in human platelet membrane; type: cell membranes
T1 sequence (P25116 whole entry): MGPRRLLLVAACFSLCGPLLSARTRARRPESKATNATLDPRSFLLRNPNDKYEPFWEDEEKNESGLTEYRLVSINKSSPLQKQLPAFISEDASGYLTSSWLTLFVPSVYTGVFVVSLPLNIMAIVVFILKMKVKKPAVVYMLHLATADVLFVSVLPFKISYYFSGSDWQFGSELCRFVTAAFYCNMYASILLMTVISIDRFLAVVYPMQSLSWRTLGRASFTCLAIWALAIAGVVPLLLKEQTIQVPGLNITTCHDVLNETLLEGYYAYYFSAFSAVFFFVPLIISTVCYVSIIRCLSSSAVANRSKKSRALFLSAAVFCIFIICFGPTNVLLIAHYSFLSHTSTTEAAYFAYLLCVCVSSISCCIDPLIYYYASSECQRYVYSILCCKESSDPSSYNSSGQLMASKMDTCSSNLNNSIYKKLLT

[2] = tested on: Platelet; experiment: Inhibition of haTRAP-induced platelet aggregation in cynomolgus monkey at 3 mg/kg; type: functional, organism-based; design: dose 3 mg/kg; conditions: Macaca fascicularis
Outline: (§1)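 Ex-vivo assay in cynomolgus monkeys. The compound was given orally as a single dose (1 mg/kg or 3 mg/kg in 20% HPβCD). Platelet aggregation induced by haTRAP was then measured in samples taken after dosing, at time points up to 24 h.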

[3] = Inhibition of thrombin-mediated activation of calcium transients in human CASMC; type: functional
Outline: (§2)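 Human coronary artery smooth muscle cells were loaded with the fluorescent calcium dye Fluo-3, and intracellular calcium was read on a fluorometric imaging plate reader. Thrombin served as the agonist in the inhibition format. For the agonist check, cells were treated with the compound alone.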

[4] = Inhibition of thrombin-stimulated [3H]thymidine incorporation in human CASMC; type: functional
Outline: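 Human coronary artery smooth muscle cells were stimulated with thrombin. [3H]thymidine incorporation was measured, and an apparent Ki was derived.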

[5] = Inhibition of haTRAP-induced human platelet aggregation; type: functional, cell-based
Outline: (§3)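 Washed platelets from healthy human donors who had been aspirin-free for 7 days were preincubated with the compound for 1 h. Aggregation was then triggered by 0.3 µM haTRAP, or by ADP for the specificity test. IC50 was derived for the haTRAP response.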

[6] = Oral absorption in cynomolgus monkey; type: ADME, organism-based, Macaca fascicularis; conditions: in vivo
[7] = Bioavailability in cynomolgus monkey; type: ADME, organism-based, Macaca fascicularis; conditions: in vivo
[8] = target: Cytochrome P450 2D6 (Homo sapiens, UniProt P10635); experiment: Inhibition of cytochrome P450 2D6 in human liver microsomes up to 10 uM; type: ADME, Microsome
Sequence of Cytochrome P450 2D6 (P10635 whole entry): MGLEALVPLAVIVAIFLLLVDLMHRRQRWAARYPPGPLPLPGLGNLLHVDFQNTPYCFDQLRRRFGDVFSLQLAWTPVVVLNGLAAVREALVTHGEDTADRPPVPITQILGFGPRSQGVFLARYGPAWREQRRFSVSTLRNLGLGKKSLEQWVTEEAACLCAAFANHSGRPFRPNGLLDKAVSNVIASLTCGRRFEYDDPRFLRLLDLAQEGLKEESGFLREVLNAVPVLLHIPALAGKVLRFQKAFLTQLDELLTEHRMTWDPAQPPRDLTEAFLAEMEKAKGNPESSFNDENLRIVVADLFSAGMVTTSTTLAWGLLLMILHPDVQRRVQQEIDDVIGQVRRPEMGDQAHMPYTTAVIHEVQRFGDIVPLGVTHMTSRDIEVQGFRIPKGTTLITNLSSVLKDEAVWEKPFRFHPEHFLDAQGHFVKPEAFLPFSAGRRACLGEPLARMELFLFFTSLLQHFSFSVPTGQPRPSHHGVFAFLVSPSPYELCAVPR
Outline: (§4)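 Human liver microsomes. The compound was tested at concentrations up to 10 µM for inhibition of CYP2D6, 3A4, 2C9 and 2C19.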

[9] = target: Cytochrome P450 3A4 (Homo sapiens, UniProt P08684); experiment: Inhibition of cytochrome P450 3A4 in human liver microsomes up to 10 uM; type: ADME, Microsome; outline: as §4
Sequence of Cytochrome P450 3A4 (P08684 whole entry): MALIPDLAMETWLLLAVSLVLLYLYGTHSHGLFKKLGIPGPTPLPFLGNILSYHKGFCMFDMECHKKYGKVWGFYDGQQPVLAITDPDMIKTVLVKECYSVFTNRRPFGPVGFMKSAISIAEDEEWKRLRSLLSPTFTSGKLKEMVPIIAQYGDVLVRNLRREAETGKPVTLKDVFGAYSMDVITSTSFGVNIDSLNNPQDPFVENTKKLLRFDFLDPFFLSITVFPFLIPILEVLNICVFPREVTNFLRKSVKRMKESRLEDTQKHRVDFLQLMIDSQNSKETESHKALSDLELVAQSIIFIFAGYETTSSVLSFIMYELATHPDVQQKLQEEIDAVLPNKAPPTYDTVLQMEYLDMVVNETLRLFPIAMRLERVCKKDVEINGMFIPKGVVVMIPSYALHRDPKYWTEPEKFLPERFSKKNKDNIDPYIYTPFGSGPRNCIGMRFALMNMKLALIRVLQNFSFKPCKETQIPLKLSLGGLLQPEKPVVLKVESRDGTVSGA

[10] = target: Cytochrome P450 2C9 (Homo sapiens, UniProt P11712); experiment: Inhibition of cytochrome P450 2C9 in human liver microsomes up to 10 uM; type: ADME, Microsome; outline: as §4
Sequence of Cytochrome P450 2C9 (P11712 whole entry): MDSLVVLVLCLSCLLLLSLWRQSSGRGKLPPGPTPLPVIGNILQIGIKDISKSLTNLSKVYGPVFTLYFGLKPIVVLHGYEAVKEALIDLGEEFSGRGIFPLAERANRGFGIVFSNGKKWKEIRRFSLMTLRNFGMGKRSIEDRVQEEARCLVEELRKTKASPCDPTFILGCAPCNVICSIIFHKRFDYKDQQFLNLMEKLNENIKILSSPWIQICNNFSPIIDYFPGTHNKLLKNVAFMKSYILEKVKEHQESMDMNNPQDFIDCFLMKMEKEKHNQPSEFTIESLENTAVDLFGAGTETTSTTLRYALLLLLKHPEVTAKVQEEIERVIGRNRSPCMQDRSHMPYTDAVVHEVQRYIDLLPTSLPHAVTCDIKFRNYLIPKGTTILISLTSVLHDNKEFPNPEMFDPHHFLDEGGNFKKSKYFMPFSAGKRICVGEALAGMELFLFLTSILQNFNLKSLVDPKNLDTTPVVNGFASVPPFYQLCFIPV

[11] = target: Cytochrome P450 2C19 (Homo sapiens, UniProt P33261); experiment: Inhibition of cytochrome P450 2C19 in human liver microsomes up to 10 uM; type: ADME, Microsome; outline: as §4
Sequence of Cytochrome P450 2C19 (P33261 whole entry): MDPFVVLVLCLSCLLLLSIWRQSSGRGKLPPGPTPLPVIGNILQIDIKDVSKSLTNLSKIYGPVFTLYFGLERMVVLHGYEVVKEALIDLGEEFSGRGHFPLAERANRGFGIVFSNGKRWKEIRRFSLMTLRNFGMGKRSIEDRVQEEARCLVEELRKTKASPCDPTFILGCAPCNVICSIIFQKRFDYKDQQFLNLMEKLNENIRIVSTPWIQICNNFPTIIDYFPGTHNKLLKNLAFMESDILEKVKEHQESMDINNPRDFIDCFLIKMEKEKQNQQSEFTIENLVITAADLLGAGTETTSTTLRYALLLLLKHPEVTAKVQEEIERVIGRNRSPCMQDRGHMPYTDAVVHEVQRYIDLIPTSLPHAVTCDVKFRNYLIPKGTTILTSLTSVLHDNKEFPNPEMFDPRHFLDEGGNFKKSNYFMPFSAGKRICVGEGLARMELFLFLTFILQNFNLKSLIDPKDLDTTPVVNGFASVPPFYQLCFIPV

[12] = AUC (0-24h) in Sprague-Dawley rat at 300 mg/kg, po after 1 day; type: ADME, organism-based; design: time < 24 hr, dose 300 mg/kg, route oral; conditions: plasma
Outline: (§5)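 Fed male Sprague Dawley rats, four per group, given the compound orally once daily for 10 consecutive days in 0.4% methylcellulose (100 and 300 mg/kg groups). On day 1 and day 10, plasma concentrations of parent and hydroxylated metabolites were measured at 1, 2, 4, 8, 12 and 24 h, giving AUC(0-24 h) and Cmax.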

[13] = AUC (0-24h) in Sprague-Dawley rat at 300 mg/kg, po after 10 days; type: ADME, organism-based; design: time < 24 hr, dose 300 mg/kg, route oral; conditions: plasma; outline: as §5
[14] = Cmax in Sprague-Dawley rat at 300 mg/kg, po after 1 day; type: ADME, organism-based; design: dose 300 mg/kg, route oral; conditions: in vivo; outline: as §5
[15] = Cmax in Sprague-Dawley rat at 300 mg/kg, po after 10 days; type: ADME, organism-based; design: dose 300 mg/kg, route oral; conditions: in vivo; outline: as §5
[16] = AUC (0-24h) in cynomolgus monkey at 1 mg/kg, po; type: ADME, organism-based, Macaca fascicularis; design: time < 24 hr, dose 1 mg/kg, route oral; conditions: plasma
Outline: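 Cynomolgus monkeys received a single oral dose of 1 mg/kg in 20% HPβCD. Blood levels were followed at various time points afterwards.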

[17] = AUC (0-6h) in rat after oral administration; type: ADME, organism-based; design: time < 6 hr, route oral; conditions: plasma
[18] = tested on: Platelet; experiment: Inhibition of haTRAP-induced platelet aggregation in cynomolgus monkey at 1 mg/kg after 6 hrs; type: functional, organism-based; design: dose 1 mg/kg; conditions: Macaca fascicularis; outline: as §1
[19] = Inhibition of haTRAP-induced platelet aggregation in cynomolgus monkey at 1 mg/kg after 24 hr; type: functional; conditions: Macaca fascicularis; outline: as §1
[20] = tested on: Platelet; experiment: Inhibition of ADP-induced human platelet aggregation; type: functional, cell-based; outline: as §3
[21] = species: Homo sapiens; experiment: Effect on elevation of calcium level in human CASMC; type: functional; outline: as §2
[22] = tested on: Rattus norvegicus; experiment: Increase in liver to body weight ratio in Sprague-Dawley rat at 100 mg/kg, po; type: functional
Outline: (§6)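 Ten-day enzyme induction study. Fed male Sprague Dawley rats, four per group, were dosed orally once daily at 100 or 300 mg/kg in 0.4% methylcellulose. Liver/body weight ratio, spectral cytochrome P450, and CYP1A and CYP2B levels were expressed relative to a control group.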

[23] = tested on: Rattus norvegicus; experiment: Increase in liver to body weight ratio in Sprague-Dawley rat at 300 mg/kg, po; type: functional; outline: as §6
[24] = tested on: Rattus norvegicus; experiment: Increase in hepatic enzyme CYP2B in Sprague-Dawley rat at 300 mg/kg, po; type: functional; outline: as §6
[25] = tested on: Rattus norvegicus; experiment: Increase in hepatic enzyme CYP1A in Sprague-Dawley rat at 300 mg/kg, po; type: functional; outline: as §6
[26] = tested on: Rattus norvegicus; experiment: Increase in hepatic enzyme CYP2B in Sprague-Dawley rat at 100 mg/kg, po; type: functional; outline: as §6
[27] = tested on: Rattus norvegicus; experiment: Increase in hepatic enzyme CYP1A in Sprague-Dawley rat at 100 mg/kg, po; type: functional; outline: as §6
[28] = AUC (0-6h) in rat at 10 mg/kg, po; type: ADME, organism-based; design: time < 6 hr, dose 10 mg/kg, route oral; conditions: plasma
Outline: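 Rat oral pharmacokinetics at 10 mg/kg dosed in 20% HPβCD. Plasma exposure was reported as AUC(0-6).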

[29] = Solubility of the compound; type: physicochemical

Structure (SMILES): C[C@H]1OC(=O)[C@@H]2C[C@@H]3CC[C@H](O)C[C@H]3[C@H](/C=C/c3ccc(-c4cccc(C(F)(F)F)c4)cn3)[C@H]12
IC50 [1]: 845 nM

Structure (SMILES): C[C@H]1OC(=O)[C@@H]2C[C@@H]3CC[C@@H](O)C[C@H]3[C@H](/C=C/c3ccc(-c4cccc(C(F)(F)F)c4)cn3)[C@H]12
IC50 [1]: 481 nM

Structure (SMILES): C[C@H]1OC(=O)[C@@H]2C[C@H]3[C@@H](CCC[C@H]3O)[C@H](/C=C/c3ccc(-c4cccc(C(F)(F)F)c4)cn3)[C@H]12
IC50 [1]: 28 nM

Structure (SMILES): C[C@H]1OC(=O)[C@@H]2C[C@@H]3CC(F)(F)CC[C@H]3[C@H](/C=C/c3ccc(-c4cccc(F)c4)cn3)[C@H]12
IC50 [1]: 15 nM

Structure (SMILES): C[C@H]1OC(=O)[C@@H]2C[C@@H]3C[C@H](O)CC[C@H]3[C@H](/C=C/c3ccc(-c4ccccc4F)cn3)[C@H]12
IC50 [1]: 72 nM

Structure (SMILES): C[C@H]1OC(=O)[C@@H]2C[C@@H]3C[C@H](O)CC[C@H]3[C@H](/C=C/c3ccc(-c4cc(Cl)ccc4Cl)cn3)[C@H]12
IC50 [1]: 97 nM

Continued, in another order:

Ki [3]: 85 nM
Ki [4]: 22 nM
IC50 [5]: 60 nM
Fa [6]: 92%
bioavailability [7]: 89%
Activity [8]: Not Active
Activity [9]: Not Active
Activity [10]: Not Active
Activity [11]: Not Active
IC50 [1]: 17 nM
Ki [1]: 11 nM
AUC(0-t) at 24 h [12]: 93000 ng·h/mL
AUC at 24 h [13]: 41000 ng·h/mL
Cmax [14]: 58000 ng/mL
Cmax [15]: 25000 ng/mL
AUC(0-t) at 24 h [16]: 3060 ng·h/mL
AUC(0-t) at 6 h [17]: 6130 ng·h/mL
Structure (SMILES): C[C@H]1OC(=O)[C@@H]2C[C@@H]3C[C@H](O)CC[C@H]3[C@H](/C=C/c3ccc(-c4cccc(C(F)(F)F)c4)cn3)[C@H]12
Activity [2]: Active
Activity [18]: Active
inhibition in vivo at 1 mg/kg [19]: 60%
Activity [20]: inactive
Activity [21]: inactive

IC50 [1]: 70 nM
Structure (SMILES): Cc1ccccc1-c1ccc(/C=C/[C@H]2[C@@H]3CC[C@@H](O)C[C@H]3C[C@H]3C(=O)O[C@H](C)[C@@H]23)nc1

AUC(0-t) at 24 h [12]: 35000 ng·h/mL
AUC at 24 h [13]: 21000 ng·h/mL
Cmax [14]: 29000 ng/mL
Cmax [15]: 17000 ng/mL
Structure (SMILES): C[C@H]1OC(=O)[C@@H]2C[C@@H]3CCCC[C@H]3[C@H](/C=C/c3ccc(-c4cccc(C(F)(F)F)c4)cn3)[C@H]12
Activity [22]: 10%
Activity [23]: 34%
Activity [24]: 21
Activity [25]: 3.6
Activity [26]: 2.5
Activity [27]: 1.8

IC50 [1]: 23 nM
AUC(0-t) at 24 h [12]: 18000 ng·h/mL
AUC at 24 h [13]: 81000 ng·h/mL
Cmax [14]: 11000 ng/mL
Cmax [15]: 47000 ng/mL
AUC(0-t) at 24 h [16]: 73 ng·h/mL
AUC(0-t) at 6 h [17]: 3150 ng·h/mL
Structure (SMILES): C[C@H]1OC(=O)[C@@H]2C[C@@H]3C[C@@H](O)CC[C@H]3[C@H](/C=C/c3ccc(-c4cccc(C(F)(F)F)c4)cn3)[C@H]12
Activity [18]: Active

IC50 [1]: 37 nM
AUC(0-t) at 6 h [28]: 1200 ng·h/mL
solubility [29]: 5 µM (≈ 2.46 µg/mL)
Structure (SMILES): C[C@H]1OC(=O)[C@@H]2C[C@@H]3CC(F)(F)CC[C@H]3[C@H](/C=C/c3ccc(-c4cccc(C(F)(F)F)c4)cn3)[C@H]12

IC50 [1]: 12 nM
AUC(0-t) at 6 h [28]: 1200 ng·h/mL
solubility [29]: 5 µM (≈ 2.29 µg/mL)
Structure (SMILES): C[C@H]1OC(=O)[C@@H]2C[C@@H]3CC(F)(F)CC[C@H]3[C@H](/C=C/c3ccc(-c4cccc(Cl)c4)cn3)[C@H]12
